These results are taken from ChEMBL document CHEMBL3992510, “Urea Derivatives of 2-Aryl-benzothiazol-5-amines: A New Class of Potential Drugs for Human African Trypanosomiasis” (J Med Chem, 2017).

A short description of series [1]: Selectivity index, ratio of EC50 for human HepG2 cells to EC50 for Trypanosoma brucei brucei BF427. Format: toxicity. As to conditions: read-out: Ratio EC50.
Series [2] is described as follows: Stability in human liver microsomes assessed as compound remaining at 1.5 uM in presence of NADPH measured after 60 mins by liquid chromatography/tandem mass spectrometric analysis. Format: ADME, microsome. As to conditions: read-out: Stability. The essentials:
(§1)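 Pooled liver microsomes (0.5 mg/mL) are preincubated 5 min at 37 °C in 0.16 M KH2PO4 with 1 mM NADPH, then test compound is added at 1.5 μM. Aliquots are quenched with 4 volumes of acetonitrile at 0, 5, 10, 15, 30 and 60 min and analyzed by LC-MS/MS. Percent remaining at 5 or 60 min is given when t1/2 is outside the 5–60 min range. Controls: testosterone, dextromethorphan.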

Series [3] concerns HepG2. Kind of series: Cytotoxicity against human HepG2 cells assessed as growth inhibition after 48 hrs by Alamar blue assay. As to conditions: for EC50: Homo sapiens, HepG2, 48 h; for EC90: human, hepg2, 48 h. Format: cell-based. Summed up: (§2)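 CRL-8155 lymphoblasts or HepG2 hepatocellular carcinoma cells are exposed 48 h to serial compound dilutions in quadruplicate. Growth is read with Alamar Blue, and 50% and 90% inhibitory concentrations come from nonlinear regression. Quinacrine is the control.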
(Alamar Blue is a resazurin reagent that responds to reducing activity.)

A short description of series [4]: Drug level in mouse brain at 5 mg/kg, ip administered as single dose measured at 1 hr post dose by liquid chromatography/tandem mass spectrometric analysis. Format: ADME, organism-based. As to conditions: read-out: Drug uptake. The essentials:
(§3)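 Single ip dose of 5 mg/kg in 5% DMSO/7% Tween 80/3% EtOH in 0.9% saline, three mice per compound (six for one compound). At 1 h, plasma is separated by centrifugation and brain homogenized in acetonitrile. Both are quantified by LC-MS/MS, with brain corrected for 3% v/w blood. Brain/plasma ratio is reported as mean ± SEM.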

Series [5] can be described thus: Selectivity index, ratio of EC50 for human CRL8155 cells to EC50 for Trypanosoma brucei brucei BF427. Format: toxicity. As to conditions: read-out: Ratio EC50.
Series [6] in a line: AUC (0 to infinity) in mouse at 50 mg/kg, po administered as single dose via gavage as 7% Tween 80/3% EtOH/5% DMSO formulation by liquid chromatography/tandem mass spectrometric analysis. Format: ADME, organism-based. On the set-up: dose 50 mg/kg, route oral, time infinity. As to conditions: in vivo. Summed up: (§4)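 Single oral gavage dose of 50 mg/kg to groups of three mice, vehicle as in the line. Tail blood of 40 μL is taken into heparinized capillaries at time points out to as much as 32 h. It is spotted on dried-blood cards and quantified by LC-MS/MS. Values are means ± SEM of three mice.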

Series [7] concerns Trypanosoma brucei brucei. The series can be described thus: Antitrypanosomal activity against Trypanosoma brucei brucei BF427 assessed as growth inhibition measured after 48 hrs by Alamar blue assay. Format: functional. As to conditions: BF427, 48 h. Summed up:
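Bloodstream-form parasites in HMI-9 medium are exposed to serial compound dilutions in triplicate. Viability is read with Alamar Blue at 48 h. EC50 and EC90 come from nonlinear regression. Pentamidine isethionate is the control.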

Series [8] in a line: Ratio of drug level in brain to plasma in mouse at 5 mg/kg, ip administered as single dose measured at 1 hr post dose by liquid chromatography/tandem mass spectrometric analysis. Format: ADME, organism-based. Summed up:
as §3

Series [9] is described as follows: Drug level in mouse plasma at 5 mg/kg, ip administered as single dose measured at 1 hr post dose by liquid chromatography/tandem mass spectrometric analysis. Format: ADME, organism-based. The essentials: as §3
A short description of series [10]: Cytotoxicity against human CRL8155 cells assessed as growth inhibition after 48 hrs by Alamar blue assay. Format: cell-based. As to conditions: for EC50: Homo sapiens, CRL8155, 48 h; for EC90: human, crl8155, 48 h. Summed up: as §2
Series [11] is described as follows: Stability in mouse liver microsomes assessed as compound remaining at 1.5 uM in presence of NADPH measured after 60 mins by liquid chromatography/tandem mass spectrometric analysis. As to conditions: read-out: Stability. Format: ADME, microsome. Summed up:
as §1
On the technique in general: Liver microsomes are vesicles of endoplasmic reticulum, rich in cytochrome P450 enzymes.

The test system of series [12] is Liver. Kind of series: Half life in mouse liver microsomes at 1.5 uM in presence of NADPH by liquid chromatography/tandem mass spectrometric analysis. Format: ADME, microsome.
Series [13] is described as follows: Stability in human liver microsomes assessed as compound remaining at 1.5 uM in presence of NADPH measured after 5 mins by liquid chromatography/tandem mass spectrometric analysis. As to conditions: read-out: Stability. Format: ADME, microsome. Summed up:
as §1

Series [14] deals with Liver. Kind of series: Half life in human liver microsomes at 1.5 uM in presence of NADPH by liquid chromatography/tandem mass spectrometric analysis. Format: ADME, microsome.
Series [15] is described as follows: Stability in mouse liver microsomes assessed as compound remaining at 1.5 uM in presence of NADPH measured after 5 mins by liquid chromatography/tandem mass spectrometric analysis. Format: ADME, microsome. As to conditions: read-out: Stability.
Series [16] is described as follows: Cmax in mouse at 50 mg/kg, po administered as single dose via gavage as 7% Tween 80/3% EtOH/5% DMSO formulation by liquid chromatography/tandem mass spectrometric analysis. Format: ADME, organism-based. Set-up: dose 50 mg/kg, route oral. As to conditions: in vivo. The essentials:
as §4

Series [17] relates to Trypanosoma brucei brucei. Kind of series: Anti-parasitic activity against Trypanosoma brucei brucei TREU667 infected in mouse assessed as reduction in parasitemia at 10 mg/kg, ip bid administered on day 21 to 30 post infection measured on day 180 by microscopic method. Format: functional, organism-based.

Activity calls are given as the source filed them. The calls are words filed in the database; no cut-off is given here.

The term EC50 denotes the concentration at which the effect is half-maximal. What is called EC90 is the concentration at which the effect reaches the 90% level. By AUC(0-inf) is commonly meant the area under the concentration-time curve extrapolated to infinity. A lower AUC(0-inf) goes with less exposure. As to `O=C(Nc1ccc2sc(-c3ccc(F)c(F)c3)nc2c1)N1C[C@@H](F)[C@H](F)C1`, the selectivity ratio was greater than 439 in [1] and greater than 238 in series [5]. In addition, the remaining at 1 h, 1.5 µM stood at 96% in [2] and 67% in [11]. For the same compound, the concentration giving a half-maximal response (EC50) in series [3] was greater than 50 µM; in series [7] it was 0.114 µM; in series [10] it was 27.1 µM. In addition, the 90% effect concentration (EC90) is greater than 50 µM in [3], 0.747 µM in [7] and greater than 50 µM in series [10]. The values for the concentration at 1 h in series [4] and in series [9] were 16.2 µM and 2.19 µM, respectively. Moreover, the AUC(0-inf) in series [6] is 225 µM·h. The BPR in series [8] is listed as 7.71.
As to `O=C(Nc1ccc2sc(-c3ccc(F)c(F)c3)nc2c1)N1CCCC1`, the selectivity ratio in [1] is greater than 545; in [5] it was 369. Moreover, the remaining at 1 h, 1.5 µM in series [2] is 66%. For the same compound, the results for the EC50 in series [3], in series [7] and in [10] were greater than 50 µM, 0.0918 µM and 33.9 µM, respectively. Further, the EC90 was greater than 50 µM in series [3], 0.181 µM in series [7] and greater than 50 µM in series [10]. For the same compound, the concentration at 1 h is 4.25 µM in [4] and 2.61 µM in [9]. In series [6], this compound had an AUC(0-inf) of 7.39 µM·h. Also, the t1/2 in series [12] was 14 min.
With `CC1CCCCN1C(=O)NCCc1nc(-c2cccc(F)c2)cs1` (stereo not given), the selectivity ratio in series [1] and in [5] was greater than 1350 each time. In addition, the EC50 in [3] was greater than 50 µM; in series [7] it was 0.037 µM; in series [10], greater than 50 µM. The figures for the concentration for an effect of 90% (EC90) in [3], in series [7] and in [10] were greater than 50 µM, 0.0586 µM and greater than 50 µM, respectively. In addition, the remaining at 5 min, 1.5 µM in [13] was 3.9%; in series [15] it was 21%. Besides, the t1/2 in series [14] and in series [12] was less than 5 min in each case.
Regarding `O=C(NCCc1nc(-c2ccc(F)c(F)c2)cs1)N1CCCCC1`, the remaining at 5 min, 1.5 µM amounted to 22% in [13] and 0% in series [15]. The t1/2 in [14] and in series [12] was less than 5 min each time.
Regarding `O=C(NCCc1nc(-c2ccc(F)cc2F)cs1)N1CCCCC1`, the remaining at 5 min, 1.5 µM turned out to be 46% in series [13] and 0% in [15]. In addition, the t1/2 in series [14] and in series [12] was less than 5 min throughout.
What is called Cmax is the peak of the concentration-time curve. Consider `O=C(Nc1ccc2sc(-c3ccc(F)c(F)c3)nc2c1)N1CCC(F)C1` (stereo not given), for which the selectivity ratio in [1] and in series [5] was greater than 963 in each case. In addition, the remaining at 1 h, 1.5 µM in series [2] was determined as 99%; in [11] it was 52%. The EC50 in [3] was greater than 50 µM; in series [7], 0.0519 µM; in [10], greater than 50 µM. For the same compound, the EC90 was greater than 50 µM in [3] and 0.0919 µM in [7]. In addition, the concentration at 1 h in [4] was 5.48 µM; in series [9], 3.26 µM. This compound also gave an AUC(0-inf) in series [6] of 108 µM·h. In addition, the Cmax in [16] is 10 µM. Besides, the BPR in series [8] was 2.11. Besides, the t1/2 in series [14] and in series [12] was greater than 60 min each time.
Take `N=C(N)c1ccc(/N=N/Nc2ccc(C(=N)N)cc2)cc1`: the result in series [17] was inactive.
With `O=C(N/C=C/c1nc(-c2cccc(F)c2)cs1)N1CCCCC1`, the selectivity ratio in series [1] and in [5] was greater than 529 throughout. Also, the EC50 in series [3] was greater than 50 µM; in [7] it was 0.0946 µM; in [10] it was greater than 50 µM. Moreover, the EC90 in [3] is greater than 50 µM; in series [7], 0.216 µM; in series [10], greater than 50 µM. Besides, the remaining at 5 min, 1.5 µM in series [13] came to 28%. The t1/2 in series [14] is less than 5 min; in [12], 13 min.
